Results pooled from the literature.
Lines come from different studies, so protocols differ.
Organism: Candida albicans
Read-out: microbial growth

O=C1NN=C(N=Cc2ccccc2O)C1=NNn1c(-c2ccccc2)nc2ccccc2c1=O — MIC (broth dilution): 111 µM
O=C(Cc1ccc(O)c(O)c1)NCCCCCCCC[P+](c1ccccc1)(c1ccccc1)c1ccccc1.[Br-] — MIC (broth dilution; ATCC90028; 24 h): > 32 mg/L
C[C@@H]1[C@H](O)[C@@H](C)/C=C/C=C/C=C/C=C/C=C/C=C/C=C/[C@H](O[C@@H]2O[C@H](C)[C@@H](O)[C@H](N)[C@@H]2O)C[C@@H]2O[C@](O)(C[C@@H](O)C[C@@H](O)[C@H](O)CC[C@@H](O)C[C@@H](O)CC(=O)O[C@H]1C)C[C@H](O)[C@H]2C(=O)O — MIC (broth dilution): 0.25 mg/L
O=C(CCCCCCCCCC[P+](c1ccccc1)(c1ccccc1)c1ccccc1)Nc1cc(O)c(O)c(O)c1.[Br-] — MIC (broth dilution; ATCC90028; 24 h): 8 mg/L
C=C1C(=O)O[C@@H](CCCCCCCCCCCCC)[C@@H]1C(=O)O — MIC (SC5314): 64 mg/L
CC1=NN(CNC(=O)c2ccccn2)C(=O)C1=NNn1c(-c2ccccc2)nc2ccccc2c1=O — MIC (broth dilution): 104 µM
N=C(N)NCc1ccc(NC(=O)C23CCC(C(=O)Nc4ccc(C5=CCN(C(=N)N)CC5)cc4)(CC2)CC3)cc1 — MIC (broth dilution; 48 h; clinical isolate): 0.2 mg/L
CC1=NN(CNc2ccccc2[N+](=O)[O-])C(=O)C1=NNn1c(-c2ccccc2)nc2ccccc2c1=O — MIC (broth dilution): 50.4 µM
CC[C@@H]([C@H](C)O)n1ncn(-c2ccc(N3CCN(c4ccc(OC[C@@H]5CO[C@@](Cn6cncn6)(c6ccc(F)cc6F)C5)cc4)CC3)cc2)c1=O — MIC (ATCC10231; 72 h): < 0.3 µM
O=C(CCCCCC[P+](c1ccccc1)(c1ccccc1)c1ccccc1)Nc1cc(O)c(O)c(O)c1.[Br-] — MIC (broth dilution; ATCC90028; 24 h): > 32 mg/L
NOCC(=O)O — MIC (SC5314): 1000 mg/L
O=C(CCc1cc(O)c(O)c(O)c1)NCCCCCCCC[P+](c1ccccc1)(c1ccccc1)c1ccccc1.[Br-] — MIC (broth dilution; ATCC90028; 24 h): > 32 mg/L
COc1cc(-c2ccccc2)cc(C(C)C#Cc2c(C)nc(N)nc2N)c1 (racemic) — MIC (resazurin): 250 µM
CC1=NN(CNc2ccc(C(=O)O)cc2)C(=O)C1=NNn1c(-c2ccccc2)nc2ccccc2c1=O — MIC (broth dilution): 50.5 µM
OC(Cn1cncn1)(Cn1cncn1)c1ccc(F)cc1F — MIC (broth dilution; ATCC10231): 1 mg/L
